Assay results as given in ChEMBL document CHEMBL3102713, “The cytotoxic effect of 2-acylated-1,4-naphthohydroquinones on leukemia/lymphoma cells” (Bioorg Med Chem, 2014).

Assays:
Ramos = assay: Cytotoxicity against human Ramos cells assessed as cell viability after 72 hrs by MTS assay; assay type: functional, cell-based
In short: (§1)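 Cells seeded at 10,000 per well in 96-well plates; leukemia/lymphoma lines in RPMI, Hs27 fibroblasts in DMEM, both with 10% heat-inactivated FBS, penicillin and streptomycin, 37 °C, 5% CO2. Exposed to doubling concentrations from 1.56 to 100 µM for 72 h, then MTS added for 4 h. Absorbance read at 490 nm, reference 650 nm, cell-free background subtracted. Viability expressed relative to 1% DMSO solvent control. Eight replicates. IC50 is the concentration giving 50% inhibition of formazan conversion versus untreated cells.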

CCRF-CEM [1] = assay: Cytotoxicity against human CCRF-CEM cells assessed as cell viability after 72 hrs by MTS assay; assay type: functional, cell-based; in short: as §1
[2] = Cytotoxicity against human NALM6 cells assessed as cell viability after 72 hrs by MTS assay; assay type: functional, cell-based; details: NALM-6, 72 h; in short: as §1
HS27 = assay: Cytotoxicity against human HS27 cells assessed as cell viability after 72 hrs by MTS assay; assay type: cell-based; details: HS27, 72 h; in short: as §1
Jurkat = assay: Cytotoxicity against human Jurkat cells assessed as cell viability after 72 hrs by MTS assay; assay type: functional, cell-based; in short: as §1
CCRF-CEM [3] = assay: Cytotoxicity against human CCRF-CEM cells assessed as mitochondrial membrane depolarization at 50 uM after 8 hrs by JC-1 red/green staining-based flow cytometry analysis (reference value: 3.3%); assay type: functional
CCRF-CEM [4] = assay: Induction of apoptosis in human CCRF-CEM cells using fluorogenic substrate assessed as caspase 3 activation at 50 uM after 8 hrs by measuring viable cells using flow cytometric analysis (reference value: 93.9%); assay type: functional
In short: (§2)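 CEM cells were seeded at 50,000 per well in RPMI with 10% FBS and exposed for 8 h at 37 °C, with CCCP (50 µM) as positive control and untreated and 1% DMSO controls. Cells were labelled with NucView 488 caspase-3/7 live-cell fluorogenic substrate. Green-positive cells were counted by flow cytometry (FL1 vs FL2 dot plots), about 10,000 events per sample, in triplicate.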

CCRF-CEM [5] = assay: Induction of apoptosis in human CCRF-CEM cells assessed as caspase 3 activation at 50 uM after 8 hrs by measuring necrotic cells using flow cytometric analysis relative to control; assay type: functional; in short: as §2
CCRF-CEM [6] = assay: Induction of apoptosis in human CCRF-CEM cells using fluorogenic substrate assessed as caspase 3 activation at 50 uM after 8 hrs by measuring late apoptotic cells using flow cytometric analysis relative to control; assay type: functional; in short: as §2
CCRF-CEM [7] = assay: Cytotoxicity against human CCRF-CEM cells assessed as intact mitochondrial membrane potential at 50 uM after 8 hrs by JC-1 red/green staining-based flow cytometry analysis (reference value: 96.7%); assay type: functional
CCRF-CEM [8] = assay: Induction of apoptosis in human CCRF-CEM cells using fluorogenic substrate assessed as caspase 3 activation at 50 uM after 8 hrs by measuring early apoptotic cells using flow cytometric analysis (reference value: 6.1%); assay type: functional; in short: as §2
CCRF-CEM [9] = assay: Cytotoxicity against human CCRF-CEM cells assessed as intact mitochondrial membrane potential at 10 uM after 8 hrs by JC-1 red/green staining-based flow cytometry analysis (reference value: 96.7%); assay type: functional
CCRF-CEM [10] = assay: Induction of apoptosis in human CCRF-CEM cells using fluorogenic substrate assessed as caspase 3 activation at 10 uM after 8 hrs by measuring early apoptotic cells using flow cytometric analysis (reference value: 3.9%); assay type: functional
CCRF-CEM [11] = assay: Induction of apoptosis in human CCRF-CEM cells assessed as late apoptotic cells at 10 uM after 72 hrs by measuring phosphatidylserine translocation using annexin V-FITC/propidium iodide staining-based flow cytometric analysis (reference value: 0.1%); assay type: functional
CCRF-CEM [12] = assay: Cytotoxicity against human CCRF-CEM cells assessed as intact mitochondrial membrane potential at 10 uM after 6 hrs by JC-1 red/green staining-based flow cytometry analysis (reference value: 96.7%); assay type: functional
CCRF-CEM [13] = assay: Induction of apoptosis in human CCRF-CEM cells assessed as caspase 3 activation at 10 uM after 8 hrs by measuring late apoptotic cells using flow cytometric analysis relative to control; assay type: functional
CCRF-CEM [14] = assay: Induction of apoptosis in human CCRF-CEM cells assessed as viable cells at 10 uM after 72 hrs by measuring phosphatidylserine translocation using annexin V-FITC/propidium iodide staining-based flow cytometric analysis (reference value: 98.7%); assay type: functional; details: read-out: Activity
CCRF-CEM [15] = assay: Induction of apoptosis in human CCRF-CEM cells assessed as necrotic cells at 10 uM after 72 hrs by measuring phosphatidylserine translocation using annexin V-FITC/propidium iodide staining-based flow cytometric analysis (reference value: 0.4%); assay type: functional
CCRF-CEM [16] = assay: Cytotoxicity against human CCRF-CEM cells assessed as mitochondrial membrane depolarization at 10 uM by JC-1 red/green staining-based flow cytometry analysis; assay type: functional, cell-based; details: TDE = time-dependent effect
CCRF-CEM [17] = assay: Induction of apoptosis in human CCRF-CEM cells assessed as early apoptotic cells at 10 uM after 72 hrs by measuring phosphatidylserine translocation using annexin V-FITC/propidium iodide staining-based flow cytometric analysis (reference value: 0.8%); assay type: functional
CCRF-CEM [18] = assay: Cytotoxicity against human CCRF-CEM cells assessed as mitochondrial membrane depolarization at 10 uM after 6 hrs by JC-1 red/green staining-based flow cytometry analysis (reference value: 3.3%); assay type: functional
CCRF-CEM [19] = assay: Induction of apoptosis in human CCRF-CEM cells assessed as caspase 3 activation at 10 uM after 8 hrs by measuring necrotic cells using flow cytometric analysis relative to control; assay type: functional
CCRF-CEM [20] = assay: Induction of apoptosis in human CCRF-CEM cells using fluorogenic substrate assessed as caspase 3 activation at 1 uM after 8 hrs by measuring viable cells using flow cytometric analysis (reference value: 96.1%)
CCRF-CEM [21] = assay: Cytotoxicity against human CCRF-CEM cells assessed as mitochondrial membrane depolarization at 10 uM after 8 hrs by JC-1 red/green staining-based flow cytometry analysis (reference value: 3.3%); assay type: functional
CCRF-CEM [22] = assay: Induction of apoptosis in human CCRF-CEM cells assessed as early apoptotic cells at 50 uM after 72 hrs by measuring phosphatidylserine translocation using annexin V-FITC/propidium iodide staining-based flow cytometric analysis (reference value: 0.8%); assay type: functional
CCRF-CEM [23] = assay: Induction of apoptosis in human CCRF-CEM cells assessed as necrotic cells at 50 uM after 72 hrs by measuring phosphatidylserine translocation using annexin V-FITC/propidium iodide staining-based flow cytometric analysis (reference value: 0.4%); assay type: functional
CCRF-CEM [24] = assay: Induction of apoptosis in human CCRF-CEM cells assessed as late apoptotic cells at 50 uM after 72 hrs by measuring phosphatidylserine translocation using annexin V-FITC/propidium iodide staining-based flow cytometric analysis (reference value: 0.1%); assay type: functional
CCRF-CEM [25] = assay: Induction of apoptosis in human CCRF-CEM cells assessed as viable cells at 50 uM after 72 hrs by measuring phosphatidylserine translocation using annexin V-FITC/propidium iodide staining-based flow cytometric analysis (reference value: 98.7%); assay type: functional; details: read-out: Activity

Compound | IC50 (Ramos) [nM] | IC50 (CCRF-CEM [1]) [µM] | IC50 [2] [nM] | IC50 (HS27) [µM] | IC50 (Jurkat) [µM] | other results
CCC(=O)c1cc(O)c2ccccc2c1O | 2490 | 3.95 | 2020 | 18 | 4.54 | –
CC(=O)c1cc(O)c2ccccc2c1O | 750 | 5.24 | 5090 | 9.87 | 5.6 | –
Cc1ccc(C(=O)c2cc(O)c3ccccc3c2O)cc1 | 520 | 0.74 | 2410 | 4.37 | 3.35 | –
N#CC(C#N)=NNc1cccc(Cl)c1 [CARBONYL CYANIDE M-CHLOROPHENYLHYDRAZONE] | – | – | – | – | – | Activity (CCRF-CEM [3]): 100%; Activity (CCRF-CEM [4]): 66.3%; Activity (CCRF-CEM [5]): 0%; Activity (CCRF-CEM [6]): 1.1%; Activity (CCRF-CEM [7]): 0%; Activity (CCRF-CEM [8]): 32.6%
O=C(c1ccccc1)c1cc(O)c2ccccc2c1O | 4130 | 5.44 | 2580 | 8.3 | 6.35 | –
CCCCCCCCCCCC(=O)c1cc(O)c2ccccc2c1O | 980 | 5.99 | 5800 | 43.8 | 6.56 | Activity (CCRF-CEM [9]): 37.7%; Activity (CCRF-CEM [10]): 35.2%; Activity (CCRF-CEM [11]): 3.7%; Activity (CCRF-CEM [12]): 63.2%; Activity (CCRF-CEM [13]): 0%; viability at 10 µM (CCRF-CEM [14]): 0.5%; Activity (CCRF-CEM [15]): 3%; Activity (CCRF-CEM [16]): tde; Activity (CCRF-CEM [17]): 92.8%; Activity (CCRF-CEM [18]): 36.8%; Activity (CCRF-CEM [19]): 0%; Activity (CCRF-CEM [20]): 64.8%; Activity (CCRF-CEM [21]): 62.3%
COc1ccc(C(=O)c2cc(O)c3ccccc3c2O)cc1 | 660 | 0.01 | 880 | 4.97 | 2.78 | –
C/C=C/C(=O)c1cc(O)c2ccccc2c1O | 4250 | 3.19 | 4630 | 37.1 | 6.24 | Activity (CCRF-CEM [22]): 1.3%; Activity (CCRF-CEM [23]): 19.8%; Activity (CCRF-CEM [24]): 0.4%; viability at 50 µM (CCRF-CEM [25]): 78.6%
